# From PubChem
# PMI act hi M6P: increases human PMI activity with near-saturating mannose 6-phosphate; activation factor at 20 µM; 0.34% of 190,000 active; AID 1216; coupled PMI enzyme assay, resazurin fluorescence, 20 min; stronger effect = higher value; 1 = untreated enzyme, 0 = substrate-free blank;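 active = activation factor of 2 or more at 20 µM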
#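 Test system: human PMI in coupled enzyme assay; Input: PMI at 15 ng/mL final; Medium: HEPES buffer, pH 7.4; Schedule: 20 min incubation at room temperature; Technique: resorufin fluorescence at Ex 544/Em 590 nm; Compound: 20 µM single dose; Probe or stimulus: Near-saturating mannose-6-phosphate, 1.0 mM.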
# PMI activator: increases human mannose-6-phosphate isomerase activity. P34949. 0.005% of 190,000 active. purified human PMI, coupled resazurin fluorescence, 20 min; stronger effect = higher value; 1 = vehicle control, 0 substrate-free wells. AID 1214. activation factor at 20 µM;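 active = activation factor of 2 or more at 20 µM, relative to plate controls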
# ROMK primary: human ROMK K+ channel modulation, primary screen | 2% of 130,000 active | Tet-inducible ROMK, thallium flux fluorescence; actives lie on both sides | P48048 | B-score at 10 µM | AID 1918;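 active = signal ratio slope over the read window, or its plate-corrected B-score, at least 3 SD from the plate mean, either direction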;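 note: B-score of the F/F0 ratio slope over 7 to 12 s after thallium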
# Target sequence (P48048 whole entry, looked up): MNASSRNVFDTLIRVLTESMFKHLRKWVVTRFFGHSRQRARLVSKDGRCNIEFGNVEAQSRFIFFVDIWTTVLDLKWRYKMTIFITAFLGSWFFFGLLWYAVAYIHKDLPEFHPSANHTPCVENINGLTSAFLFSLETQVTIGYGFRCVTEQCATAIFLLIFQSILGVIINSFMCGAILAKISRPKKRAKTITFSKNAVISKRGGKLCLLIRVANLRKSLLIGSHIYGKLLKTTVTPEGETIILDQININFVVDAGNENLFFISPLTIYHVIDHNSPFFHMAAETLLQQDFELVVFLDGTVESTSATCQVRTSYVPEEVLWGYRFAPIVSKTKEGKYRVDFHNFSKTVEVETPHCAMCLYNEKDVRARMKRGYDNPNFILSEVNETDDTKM
# ABCB1 block: human ABCB1 inhibition, ABCG2 as counter-screen; 0.067% of 190,000 active; CCRF-Adr cells, JC-1 efflux, flow cytometry; inhibition, % at 6.6 µM; in the data active = inhibition above about 40%;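 note: 0% = vehicle and 100% = reference inhibitor; higher value means more JC-1 retained so stronger ABCB1 efflux block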
# ABCG2 block: inhibitors of human ABCG2 transporter, ABCB1 counter-screen | Q9UNQ0 | IgMXP3 cells, JC-1 efflux, flow cytometry | inhibition, % at 6.6 µM | 0.1% of 190,000 active;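 active = inhibition above 80%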;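 note: 0% = DMSO and 100% = nicardipine control wells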
#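 Test system: ABCG2 IgMXP3 and barcoded ABCB1 CCRF-Adr cell mix; Schedule: cells with compound and JC-1, 10 min at 25 °C, rotating, no wash; Technique: flow cytometry of retained JC-1 fluorescence; Measure: % inhibition of efflux relative to nicardipine and DMSO; Controls: nicardipine high and DMSO low controls.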
# Cl transport mod: modulators of human KCC2 chloride dependent transport. B-score of Tl+ flux slope (higher = more flux/activation; lower = inhibition) at 10 µM. 2.2% of 190,000 active. KCC2 cells, thallium flux FluoZin-2 fluorescence. Q9H2X9;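 active = thallium flux slope and its plate-corrected score both differing from the plate sample mean at a set confidence after two filtering rounds, in either direction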;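 note: slope of fluorescence scaled to starting intensity during 10 to 20 s after thallium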
# ROMK retest: confirmation of human ROMK potassium channel modulators. ROMK thallium flux, fluorescence ratio; stronger effect = lower value. normalized thallium flux (F/F0 slope) at 10 µM. 54% of 3,000 active. shares compounds with ROMK primary;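 active = Flux at 10 µM at least 3 SD below or above vehicle control mean in one or both replicates; inconclusive = no clear call, values can overlap the other calls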
# * marks the source's active call; other numbers are inactive results; i = inactive; ? = inconclusive; · = no result given. Only some compounds are listed: those with a hit (about 3.3% of all), similar ones and a draw of the others.
SMILES,PMI act hi M6P,PMI activator,ROMK primary,ABCB1 block,ABCG2 block,Cl transport mod,ROMK retest
S=c1[nH]nc(-c2cc(-c3ccccc3)n[nH]2)n1/N=C/c1ccc(Br)s1,·,·,·,·,·,1.5,·
Cc1nn(C)cc1CN(C)C(=O)c1cc(-c2ccccc2)nc2ccc(Br)cc12,0.9,1,0.039,1,0,-0.6,0.058*
O=C(C[n+]1cc(-c2ccc(Br)cc2)n2c1CCCCC2)c1ccccc1,0.9,1,-3*,0,1,0.052,0.068*
COc1ccc(N2CCN(c3nc4ccc(C)cn4c(=O)c3C=O)CC2)cc1,0.4,0.9,0.012,1,19,-1.6,·
O=C(NCc1cccnc1)/C(=C\c1ccc(-c2ccc(Cl)c(Cl)c2)o1)S(=O)(=O)c1ccccc1,1,0.9,-5.1*,1,3,-0.69,0.056*
Brc1ccc(-c2ccc(/C=N/Nc3nc4ccccc4[nH]3)o2)cc1,1.8,1.4,·,0,-1,-0.18,·
COc1ccccc1/C=C(\C#N)C(=O)Nc1ccc(S(N)(=O)=O)cc1,0.9,0.9,-3.3*,1,4,2,0.061*
Cc1cc(C)n2c(=O)c3ccc(Cl)cc3nc2c1C#N,1,1,2.5,0,1,-1.3,·
Cc1ccc(CSC(Nc2ccc(F)cc2)=C(C#N)C#N)cc1,0.9,0.8,-0.86,4,10,-5,0.075
COC(=O)c1ccc(C(NC(=O)OCc2ccccc2)/C(F)=C/[C@@H](C)C(=O)NCc2ccc(OC)c(OC)c2)cc1 (some centres not stated),1,1,0.41,3,6,-0.84,·
CCOc1cc2c3c(c1)C(C)=CC(C)(C)N3C(=O)C2=O,0.8,0.8,3.2*,0,7,-0.1,0.077
CCN1C(=O)c2cccc3c(NS(=O)(=O)c4ccc(NC(C)=O)cc4)ccc1c23,0.4,1.1,·,0,0,-2.4,·
COc1ccc(OC)c(NC(=O)c2sc3nc(Cc4ccccc4)cc(C(F)(F)F)c3c2N)c1,1,0.9,-4.2*,0,0,0.14,0.033*
CC(=O)c1ccc(N2CCN(C(=O)COc3ccc(F)cc3)CC2)c(F)c1,0.9,1,-2.8*,1,12,-0.94,0.061*
CCC(=O)N1CCN(c2ccccc2NC(=O)COc2cc(C)ccc2C(C)C)CC1,0.9,0.8,-3.5*,17,28,-0.72,0.066*
CC1CCN(C(C(=O)NC2CCCCC2)c2cc3c(cc2[N+](=O)[O-])OCO3)CC1 (configuration not stated),0.4,0.8,-3.1*,2,6,0.34,0.06*
Cc1ccc(C(=O)N/N=C2\CCCc3ccccc32)c(C)c1,1.1,1.1,-0.47,0,0,0.26,·
COc1cc(C(=O)Nc2nc(C)c(Cc3ccc4c(c3)OCO4)s2)cc(OC)c1OC,0.8,0.7,2.6*,2,9,-1.3,0.11*
Oc1ccc(/C=N/NC(=S)Nc2cccnc2)cc1,·,·,·,·,·,-0.48,·
COC(=O)C(O)(NC(=O)c1ccncc1)C(F)(F)F (configuration not stated),·,·,·,·,·,-0.076,·
CC1CCN(C(=S)NCCc2ccccc2)CC1,1,1,·,0,7,0.015,·
O=C(/C=C/c1cn(CC(O)CN2CCOCC2)c2ccccc12)c1cccs1 (configuration not stated),·,·,·,·,·,-0.1,0.039*
C=CC[n+]1c(/C=C2\C=Cc3cc(C)ccc3N2CC)ccc2ccccc21,0.9,0.8,-3.4*,0,5,-1.2,0.053*
COC(=O)N/N=C(\C)c1ccc(-n2ccnc2)cc1,1,1.1,0.1,1,3,·,·
O=C1c2[nH]nc(-c3ccccc3O)c2C(c2cccc(Cl)c2)N1CC1CCCO1 (configuration not stated),0.9,0.9,-2.4*,3,3,·,0.052*
SMILES,PMI act hi M6P,PMI activator,ROMK primary,ABCB1 block,ABCG2 block,Cl transport mod,ROMK retest
O=S(=O)(Nc1nc2c(s1)CCCC2)c1ccc(F)cc1,0.9,0.9,-1.2,0,1,0.002,·
Cc1ccnc(N/C=C(/NC(=O)c2ccccc2)C(=O)N/N=C\c2ccc(Cl)cc2)n1,·,·,·,·,·,-0.77,·
COC(=O)c1[nH]c2ccc(F)cc2c1NS(=O)(=O)c1ccc(OC)cc1,0.9,0.9,2.2,0,24,-0.35,0.092
CC(Oc1ccc(Cl)cc1Cl)c1nc(-c2ccc(NC(=O)c3ccco3)cc2)no1 (configuration not stated),0.9,0.9,·,0,0,·,·
COc1ccccc1-c1cc(C(=O)NCCc2ccccc2)no1,1,1,3.5*,0,1,·,0.076
COc1ccc(CCNC(=O)c2cc3c(C)nccc3[nH]c2=O)cc1OC,0.9,0.9,-0.045,0,2,-0.22,·
CCCCOc1ccc([N+](=O)[O-])cc1C(=O)O,1,1.1,0.37,1,1,0.31,·
COc1cc(C(=O)N/N=C/c2cc([N+](=O)[O-])cs2)cc(OC)c1OC,0.9,1,4.1*,·,15,-0.49,0.088
O=C(c1cccc2ccccc12)N1CCN(c2ccc([N+](=O)[O-])c(N3CCOCC3)c2)CC1,0.9,0.8,·,3,23,-0.3,0.075
COc1ccc(-n2c(C)c([N+](=O)[O-])c3ccc(O)c(CN(C)C)c32)cc1,0.9,0.8,·,0,6,-0.8,0.033*
C#CCOCCOCCOCCNc1nc(N2CCN(C(=O)[C@H](CCCCN)n3cc([C@@H](N)C(C)CC)nn3)CC2)nc(N2CCN(C(=O)[C@H](Cc3cc4ccccc4[nH]3)n3cc([C@@H](N)CC(C)C)nn3)CC2)n1 (some centres not stated),1.1,1.3,·,0,1,0.34,·
CC(=O)c1cc2ccc(O)cc2oc1=O,·,·,-6.4*,·,·,i,0.05*
C=CC#CC1(O)CC(C)[N+](C)(C)CC1C (configuration not stated),0.9,0.7,0.3,0,0,0.74,0.084
Cc1csc(NC(=O)c2cc(-c3ccccc3)nc3ccccc23)n1,0.9,0.9,·,5,15,-0.63,0.08
CCn1c(=O)c2c3c(sc2n2c(=S)[nH]nc12)CCC3,1,1,2.3*,0,0,0.35,0.079
COc1ccc(S(=O)(=O)Nc2cc3c(cc2C(C)=O)OCO3)cc1,·,·,3.9,1,2,-0.054,·
COc1ccc(-c2[nH]n(-c3ccc([N+](=O)[O-])cc3)c(=O)c2C=NCCN2CCNCC2)cc1,·,·,-3*,0,2,-1.1,0.059*
CCOc1ccc(NC(=O)N[C@@H](CCSC)C(=O)OC)cc1,1,1,2.4*,0,1,0.45,?
COc1ccc(NC(=O)c2cc3cccc(OC)c3oc2=Nc2ccc(C(=O)O)cc2)cc1OC,0.9,0.9,-4.4*,-2,-3,-0.6,0.054*
